# Measurements: ChEMBL document CHEMBL2331329, “Synthesis and biological evaluation of 2-(alkoxycarbonyl)-3-anilinobenzo[b]thiophenes and thieno[2,3-b]pyridines as new potent anticancer agents” (J Med Chem, 2013)
# Calls of active or inactive are those of the source. The rule behind the calls is not given here.
# What was measured:
# Bos taurus [1] = species on record: Bos taurus; assay: Displacement of [3H]colchicine from bovine brain tubulin at 1 uM after 20 mins by turbidimetric analysis
# Bos taurus [2] = species on record: Bos taurus; assay: Displacement of [3H]colchicine from bovine brain tubulin at 5 uM after 20 mins by turbidimetric analysis
# [3] = Inhibition of bovine brain tubulin polymerization after 20 mins by turbidimetric analysis; parameters: species or system Bos taurus
# Procedure, shortened: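 Bovine brain tubulin (10 μM) preincubated with varying compound concentrations in glutamate buffer at 30 °C, chilled to 0 °C, 0.4 mM GTP added, then warmed to 30 °C in a recording spectrophotometer.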
# HT-29 [4] = assay: Cytotoxicity against human HT-29 cells after 72 hrs by MTT assay; format: functional, cell-based; details: HT-29, 72 h
# [5] = Cytotoxicity against human SEM cells after 72 hrs by MTT assay; format: functional, cell-based
# Procedure, shortened: (§1)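 Cells plated at 8 × 10^3 per well, 18 h at 37 °C, 5% CO2, then fresh medium with graded compound concentrations (DMSO ≤0.25%) for 72 h. Jurkat, SEM, HL-60 grown in RPMI-1640; A549, HeLa, HT-29, MCF-7 in DMEM; 10% FBS with penicillin/streptomycin. MTT viability read-out; IC50 vs 0.25% DMSO controls; mean ± SE of at least three independent experiments.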
# MCF7 = assay: Cytotoxicity against human MCF7 cells after 72 hrs by MTT assay; format: functional, cell-based; details: MCF7, 72 h
# Jurkat [6] = assay: Cytotoxicity against human Jurkat cells after 72 hrs by MTT assay; format: functional, cell-based; procedure, shortened: as §1
# HL-60 = assay: Cytotoxicity against human HL60 cells after 72 hrs by MTT assay; format: functional, cell-based; details: HL-60, 72 h
# HeLa [7] = assay: Cytotoxicity against human HeLa cells after 72 hrs by MTT assay; format: functional, cell-based
# A549 [8] = assay: Cytotoxicity against human A549 cells after 72 hrs by MTT assay; format: functional, cell-based; details: A549, 72 h
# HeLa [9] = assay: Cell cycle arrest in human HeLa cells assessed as accumulation at G2/M phase after 24 hrs by propidium iodide staining-based flow cytometry; format: functional
# Procedure, shortened: (§2)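 Jurkat, HT-29 and HeLa cells in exponential growth (5 × 10^5 cells) treated 24 h at a range of concentrations. Fixed in ice-cold 70% ethanol, lysed with buffer containing RNase A and 0.1% Triton X-100, stained with propidium iodide. DNA content read by flow cytometry and the percentage of cells per cycle phase derived from DNA histograms.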
# HT-29 [10] = assay: Cell cycle arrest in human HT-29 cells assessed as accumulation at G2/M phase after 24 hrs by propidium iodide staining-based flow cytometry; format: functional; procedure, shortened: as §2
# Jurkat [11] = assay: Cell cycle arrest in human Jurkat cells assessed as accumulation at G2/M phase after 24 hrs by propidium iodide staining-based flow cytometry; format: functional; procedure, shortened: as §2
# HeLa [12] = assay: Induction of apoptosis in human HeLa cells assessed as ROS production at 10 to 100 nM after 24 to 48 hrs by HE staining-based flow cytometry relative to control; format: functional, cell-based
# Procedure, shortened: (§3)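 HeLa cells treated 24 or 48 h, then stained with H2-DCFDA or hydroethidine. ROS read by flow cytometry against untreated control. Mean ± SEM of three independent experiments.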
# HeLa [13] = assay: Induction of apoptosis in human HeLa cells assessed as ROS production at 10 to 100 nM after 24 to 48 hrs by H2-DCFDA staining-based flow cytometry relative to control; format: functional, cell-based; procedure, shortened: as §3
# HeLa [14] = assay: Induction of apoptosis in human HeLa cells assessed as mitochondrial membrane depolarization after 24 to 48 hrs by JC-1 staining; format: functional, cell-based
# Procedure, shortened: (§4)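 HeLa cells treated 24 or 48 h, then stained with the potentiometric dye JC-1. Proportion of cells with depolarised mitochondria read by flow cytometry. Mean ± SEM of three independent experiments.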
# HeLa [15] = assay: Induction of apoptosis in human HeLa cells assessed as mitochondrial membrane depolarization at 10 to 100 nM by JC-1 staining; format: functional, cell-based; details: TDE = time-dependent effect; procedure, shortened: as §4
# HeLa [16] = assay: Induction of apoptosis in human HeLa cells assessed as early apoptotic cells at 10 to 100 nM by annexin V-FITC and propidium iodide staining-based flow cytometry; format: functional, cell-based; details: TDE = time-dependent effect
# Procedure, shortened: (§5)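 HeLa cells treated 24 or 48 h, then co-labelled with annexin-V–FITC and propidium iodide. Flow cytometry with 488 nm excitation and emission at 525 nm (FITC) and 585 nm (PI); early apoptotic cells counted as annexin-V+/PI−. Mean ± SEM of three independent experiments.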
# HeLa [17] = assay: Induction of apoptosis in human HeLa cells assessed as early apoptotic cells after 24 to 48 hrs by annexin V-FITC/Propidium iodide staining-based flow cytometry; format: functional, cell-based; procedure, shortened: as §5
# HeLa [18] = assay: Cell cycle arrest in human HeLa cells assessed as accumulation at G2/M phase at 20 nM after 24 hrs by propidium iodide staining-based flow cytometry; format: functional; procedure, shortened: as §2
# HT-29 [19] = assay: Cell cycle arrest in human HT-29 cells assessed as accumulation at G2/M phase at 20 nM after 24 hrs by propidium iodide staining-based flow cytometry; format: functional; procedure, shortened: as §2
# Jurkat [20] = assay: Cell cycle arrest in human Jurkat cells assessed as accumulation at G2/M phase at 20 nM after 24 hrs by propidium iodide staining-based flow cytometry; format: functional; procedure, shortened: as §2
# A549 [21] = assay: Resistance index, ratio of IC50 for human A549-T12 cells to IC50 for human A549 cells; format: functional
# Procedure, shortened: (§6)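 Mean ± SE of at least three independent experiments. Resistance ratio = IC50 in resistant line/IC50 in nonresistant line.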
# [22] = Cytotoxicity against human A549-T12 cells after 72 hrs by MTT assay; format: functional, cell-based; details: A549, 72 h; procedure, shortened: as §6
# CCRF-CEM [23] = assay: Resistance index, ratio of IC50 for human CEM/VBL100 cells to IC50 for human CEM cells; format: functional
# Procedure, shortened: (§7)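 MTT viability test: 8 × 10^3 cells per well settled 18 h at 37 °C, 5% CO2, then given fresh medium with compound (from 10 mM DMSO stocks, final DMSO ≤0.25%) for 72 h. […] CEMVbl-100 is a vinblastine-selected P-gp line; LoVoDoxo is grown in Ham's F12 with 0.1 μg/mL doxorubicin. Resistance index = resistant IC50/parental IC50.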
# [24] = Cytotoxicity against human CEM/VBL100 cells after 72 hrs by MTT assay; format: functional, cell-based; details: CEM/VBL100, 72 h; procedure, shortened: as §7
# CCRF-CEM [25] = assay: Cytotoxicity against human CEM cells after 72 hrs by MTT assay; format: functional, cell-based; procedure, shortened: as §7
# LoVo [26] = assay: Resistance index, ratio of IC50 for human LoVo/DX cells to IC50 for human LoVo cells; format: functional; procedure, shortened: as §7
# [27] = Cytotoxicity against human LoVo/DX cells after 72 hrs by MTT assay; format: functional, cell-based; procedure, shortened: as §7
# LoVo [28] = assay: Cytotoxicity against human LoVo cells after 72 hrs by MTT assay; format: functional, cell-based; procedure, shortened: as §7
# PBL = assay: Cytotoxicity against human PHA-stimulated PBL cells after 72 hrs by MTT assay; format: cell-based
# Procedure, shortened: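 Peripheral blood lymphocytes from healthy donors isolated on a Lymphoprep gradient and rested overnight in RPMI-1640 with 10% FBS. Nonadherent cells at 5 × 10^5 cells/mL, with 2.5 μg/mL PHA for proliferating cultures or without it for resting ones. Compound exposure 72 h, viability by MTT. Mean ± SEM of three experiments.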
# HeLa [29] = assay: Cell cycle arrest in human HeLa cells assessed as accumulation at G2/M phase at >20 nM after 24 hrs by propidium iodide staining-based flow cytometry; format: functional; procedure, shortened: as §2
# HT-29 [30] = assay: Cell cycle arrest in human HT-29 cells assessed as accumulation at G2/M phase at >20 nM after 24 hrs by propidium iodide staining-based flow cytometry; format: functional; procedure, shortened: as §2
# Jurkat [31] = assay: Cell cycle arrest in human Jurkat cells assessed as accumulation at G2/M phase at >20 nM after 24 hrs by propidium iodide staining-based flow cytometry; format: functional; procedure, shortened: as §2
# [32] = Antitumor activity against mouse BNL 1ME A.7R.1 cells xenografted in Balb/c mouse assessed as reduction in tumor growth at 5 mg/kg, ip QD for 7 days; format: functional; parameters: scale not given: the % may be the effect or the level left; details: route intraperitoneal
# Procedure, shortened: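 Male Balb/c mice, 8 weeks old, given 10^7 syngeneic BNL 1ME A.7R.1 hepatoma cells subcutaneously in the dorsal region in 200 μL PBS. Randomised to groups of five. Dosed intraperitoneally once daily for 7 days at 5 mg/kg in 0.9% NaCl with 5% PEG 400 and 0.5% Tween 80, against vehicle and CA-4P. Tumours measured daily by caliper, V = AB2/2; body weight recorded. Mean ± SEM.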
smiles,measurement,setting,value
COC(=O)c1sc2cc(C)ccc2c1Nc1cc(OC)c(OC)c(OC)c1,inhibition,Bos taurus [1],71%
same,inhibition,Bos taurus [2],95%
same,IC50,[3],1200 nM
same,IC50,HT-29 [4],1.9 nM
same,IC50,[5],0.7 nM
same,IC50,MCF7,1.2 nM
same,IC50,Jurkat [6],0.6 nM
same,IC50,HL-60,20.5 nM
same,IC50,HeLa [7],0.31 nM
same,IC50,A549 [8],10.8 nM
COC(=O)c1sc2ncccc2c1Nc1cc(OC)c(OC)c(OC)c1,IC50,HT-29 [4],542 nM
same,IC50,[5],348 nM
same,IC50,MCF7,2640 nM
same,IC50,Jurkat [6],1110 nM
same,IC50,HL-60,2920 nM
same,IC50,A549 [8],3850 nM
CCOC(=O)c1sc2cc(C)ccc2c1Nc1cc(OC)c(OC)c(OC)c1,inhibition,Bos taurus [1],58%
same,inhibition,Bos taurus [2],89%
same,IC50,[3],1100 nM
same,IC50,HT-29 [4],6 nM
same,IC50,[5],1.5 nM
same,IC50,MCF7,9 nM
same,IC50,Jurkat [6],0.4 nM
same,IC50,HL-60,3.9 nM
same,IC50,HeLa [7],0.38 nM
same,IC50,A549 [8],7.2 nM
COC(=O)c1sc2nc(C)ccc2c1Nc1cc(OC)c(OC)c(OC)c1,Activity,HeLa [9],Dose-dependent effect
same,Activity,HT-29 [10],Dose-dependent effect
same,Activity,Jurkat [11],Dose-dependent effect
same,Activity,HeLa [12],Active
same,Activity,HeLa [13],Active
same,Activity,HeLa [14],Dose-dependent effect
same,Activity,HeLa [15],tde
same,Activity,HeLa [16],tde
same,Activity,HeLa [17],Dose-dependent effect
same,Activity,HeLa [18],Active
same,Activity,HT-29 [19],Active
same,Activity,Jurkat [20],Active
same,inhibition,Bos taurus [1],78%
same,inhibition,Bos taurus [2],95%
same,IC50,[3],700 nM
same,Ratio IC50,A549 [21],1.2
same,IC50,[22],19.5 nM
same,Ratio IC50,CCRF-CEM [23],1.5
same,IC50,[24],4.2 nM
same,IC50,CCRF-CEM [25],2.8 nM
same,Ratio IC50,LoVo [26],0.3
same,IC50,[27],0.5 nM
same,IC50,LoVo [28],1.9 nM
same,IC50,PBL,3400 nM
same,IC50,HT-29 [4],0.35 nM
same,IC50,[5],0.5 nM
same,IC50,MCF7,0.53 nM
same,IC50,Jurkat [6],0.6 nM
same,IC50,HL-60,0.4 nM
same,IC50,HeLa [7],0.18 nM
same,IC50,A549 [8],16.2 nM
same,Activity,HeLa [29],>80%
same,Activity,HT-29 [30],>80%
same,Activity,Jurkat [31],>80%
CCOC(=O)c1sc2cccc(C)c2c1Nc1cc(OC)c(OC)c(OC)c1,IC50,HT-29 [4],3610 nM
same,IC50,[5],1930 nM
same,IC50,MCF7,4150 nM
same,IC50,Jurkat [6],5670 nM
same,IC50,HL-60,7380 nM
same,IC50,HeLa [7],2520 nM
same,IC50,A549 [8],6250 nM
COc1cccc2c1C(=O)c1c(O)c3c(c(O)c1C2=O)C[C@@](O)(C(=O)CO)C[C@@H]3O[C@H]1C[C@H](N)[C@H](O)[C@H](C)O1 [DOXORUBICIN],Ratio IC50,LoVo [26],118
same,IC50,[27],11300 nM
same,IC50,LoVo [28],95.6 nM
CCOC(=O)c1sc2ccccc2c1Nc1cc(OC)c(OC)c(OC)c1,IC50,HT-29 [4],1610 nM
same,IC50,[5],1900 nM
same,IC50,MCF7,6390 nM
same,IC50,Jurkat [6],3020 nM
same,IC50,HL-60,5490 nM
same,IC50,HeLa [7],3100 nM
same,IC50,A549 [8],8530 nM
COC(=O)c1sc2c(OC)cccc2c1Nc1cc(OC)c(OC)c(OC)c1,inhibition,Bos taurus [1],54%
same,inhibition,Bos taurus [2],76%
same,IC50,[3],760 nM
same,IC50,HT-29 [4],14.9 nM
same,IC50,[5],2.3 nM
same,IC50,MCF7,95 nM
same,IC50,Jurkat [6],56.5 nM
same,IC50,HL-60,25.6 nM
same,IC50,HeLa [7],3.5 nM
same,IC50,A549 [8],33 nM
COc1ccc(/C=C\c2cc(OC)c(OC)c(OC)c2)cc1OP(=O)([O-])[O-].[Na+].[Na+] [FOSBRETABULIN DISODIUM],Activity,[32],44.5%
